Laboratory results as given in ChEMBL document CHEMBL4265984, “Improved potency and reduced toxicity of the antifungal peptoid AEC5 through submonomer modification” (Bioorg Med Chem Lett, 2018).
In brackets after ≈: the same amount, converted by molar mass.

Legend:
Cryptococcus neoformans = test: Antifungal activity against Cryptococcus neoformans H99S serotype A after 72 hrs by presto blue dye based CLSI method; format: functional, Cryptococcus neoformans var. grubii H99S
[1] = Cytotoxicity against human HepG2 cells after 72 hrs by MTT assay; format: cell-based; details: read-out: TD50
[2] = Selectivity index, ratio of TD50 for human HepG2 cells to MIC>90 for Cryptococcus neoformans H99S serotype A; format: toxicity; details: read-out: Selectivity Index
[3] = Selectivity index, ratio of HC10 for human RBC to MIC>90 for Cryptococcus neoformans H99S serotype A; format: toxicity; details: red blood cells, read-out: Selectivity Index
[4] = Selectivity index, ratio of TD50 for mouse NIH/3T3 cells to MIC>90 for Cryptococcus neoformans H99S serotype A; format: toxicity; details: read-out: Selectivity Index
Erythrocyte = test: Hemolytic activity in human RBC after 1 hr; format: ADME, cell-based
Outline: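 Hemolysis of human red blood cells is reported as HC10, the concentration giving 10% hemolysis, in µg/mL.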

[5] = Cytotoxicity against mouse NIH/3T3 cells after 72 hrs by MTT assay; format: cell-based, NIH3T3; details: read-out: TD50
[6] = Hemolytic activity in human RBC at 100 ug/ml after 1 hr relative to control; format: ADME, cell-based, Erythrocyte; details: red blood cells (erythrocytes), read-out: Activity

| SMILES | MIC90 (Cryptococcus neoformans) | CC50 at 72 h [1] | selectivity ratio [2] | selectivity ratio [3] | selectivity ratio [4] | HC10 (Erythrocyte) | CC50 at 72 h [5] | hemolysis at 1 h, 100 ug/ml [6] |
| --- | --- | --- | --- | --- | --- | --- | --- | --- |
| CCCCCCCCCCCCCNCC(=O)N(CCCNC(=N)N)CC(=O)N(CC(N)=O)Cc1cccs1 | 12.5 µg/mL (≈ 22.1 µM) | 40.8 µg/mL (≈ 72.1 µM) | 3 |  |  |  |  |  |
| CCCCCCCCCCCCCNCC(=O)N(CCCCN)CC(=O)N(CC(N)=O)CC1CCCO1 (centres undefined) | 12.5 µg/mL (≈ 23.8 µM) | 170 µg/mL (≈ 324 µM) | 14 |  |  |  |  |  |
| CCCCCCCCCCCCCNCC(=O)N(CCCCN)CC(=O)N(CC(N)=O)Cc1ccccc1 | 3.13 µg/mL (≈ 5.89 µM) | 52.2 µg/mL (≈ 98.2 µM) | 17 |  |  |  |  |  |
| CCCCCCCCCCCCCNCC(=O)N(CCCN)CC(=O)N(CC(N)=O)Cc1cccs1 | 3.13 µg/mL (≈ 5.98 µM) | 47.3 µg/mL (≈ 90.3 µM) | 15 |  |  |  |  |  |
| CC(C)=CCC/C(C)=C/CC/C(C)=C/CNCC(=O)N(CCCCN)CC(=O)N(CCc1c[nH]c2ccccc12)CC(N)=O | 100 µg/mL (≈ 165 µM) |  |  |  |  |  |  |  |
| CCCCCCCCCCCCCNCC(=O)N(CCCCN)CC(=O)N(CCc1c[nH]c2ccccc12)CC(N)=O | 3.13 µg/mL (≈ 5.35 µM) | 42.7 µg/mL (≈ 73 µM) | 14 |  |  |  |  |  |
| CCCCCCCCCCCCCNCC(=O)N(CCCCCCN)CC(=O)N(CC(N)=O)Cc1cccs1 | 3.13 µg/mL (≈ 5.53 µM) | 56.2 µg/mL (≈ 99.3 µM) | 18 |  |  |  |  |  |
| CC(C)=CCC/C(C)=C/CC/C(C)=C/CNCC(=O)N(CCCCN)CC(=O)N(CC(N)=O)Cc1ccco1 | 100 µg/mL (≈ 184 µM) | 800 µg/mL (≈ 1470 µM) | 8 |  |  |  |  |  |
| CCCCCCCCCCCCCNCC(=O)N(CCCCN)CC(=O)N(CCCn1ccnc1)CC(N)=O | 50 µg/mL (≈ 90.9 µM) | 228 µg/mL (≈ 415 µM) | 5 |  |  |  |  |  |
| CCCCCCCCCCNCC(=O)N(CCCCN)CC(=O)N(CC(N)=O)Cc1ccco1 | 400 µg/mL (≈ 834 µM) |  |  |  |  |  |  |  |
| CNCC(=O)N(CCCCN)CC(=O)N(CC(N)=O)Cc1ccco1 | > 400 µg/mL | > 800 µg/mL |  |  |  |  |  |  |
| CCCCCCCCCCCCCNCC(=O)N(CCCCO)CC(=O)N(CC(N)=O)Cc1cccs1 | 12.5 µg/mL (≈ 23.2 µM) | 31 µg/mL (≈ 57.5 µM) | 3 |  |  |  |  |  |
| CC(C)=CCC/C(C)=C/CNCC(=O)N(CCCCN)CC(=O)N(CC(N)=O)Cc1ccco1 | 400 µg/mL (≈ 841 µM) |  |  |  |  |  |  |  |
| CCCCCCCCNCC(=O)N(CCCCN)CC(=O)N(CC(N)=O)Cc1ccco1 | > 800 µg/mL |  |  |  |  |  |  |  |
| CCCCCCCCCCCCCNCC(=O)N(CCN)CC(=O)N(CC(N)=O)Cc1cccs1 | 6.25 µg/mL (≈ 12.3 µM) | 40.5 µg/mL (≈ 79.4 µM) | 6 |  |  |  |  |  |
| CC(C)=CCC/C(C)=C/CC/C(C)=C/CNCC(=O)N(CCCCN)CC(=O)N(CCCn1ccnc1)CC(N)=O | 100 µg/mL (≈ 175 µM) |  |  |  |  |  |  |  |
| CCCCCCCCCCCCCNCC(=O)N(CCCCN)CC(=O)N(CC(N)=O)Cc1ccncc1 | 25 µg/mL (≈ 46.9 µM) | 104 µg/mL (≈ 195 µM) | 4 |  |  |  |  |  |
| CCCCCCCCCCCCCNCC(=O)N(C)CC(=O)N(CC(N)=O)Cc1ccco1 | 12.5 µg/mL (≈ 26.9 µM) | 21.1 µg/mL (≈ 45.4 µM) | 2 |  |  |  |  |  |
| CCCCCCCCCCCCCNCC(=O)N(CCCCN)CC(=O)N(C)CC(N)=O | 50 µg/mL (≈ 110 µM) | 54.3 µg/mL (≈ 119 µM) | 1 |  |  |  |  |  |
| CCCCCCCCCCCCCNCC(=O)N(CCCCN)CC(=O)N(CC(N)=O)Cc1ccco1 | 6.3 µg/mL (≈ 12.1 µM) | 56.2 µg/mL (≈ 108 µM) | 9 | 9 | 8 | 56.6 µg/mL | 48.6 µg/mL (≈ 93.1 µM) | 30.4% |
| CCCCCCCCCCCCCNCC(=O)N(CCCC[N+](C)(C)C)CC(=O)N(CC(N)=O)Cc1cccs1 | 3.13 µg/mL | 91.2 µg/mL |  |  |  | 42.6 µg/mL | 115 µg/mL | 46% |
| CCCCCCCCCCCCCNCC(=O)N(CCCCN)CC(=O)N(CC(N)=O)Cc1ncc[nH]1 | 25 µg/mL (≈ 47.9 µM) | 147 µg/mL (≈ 282 µM) | 6 |  |  |  |  |  |
| CC(C)=CCC/C(C)=C/CC/C(C)=C/CNCC(=O)N(CCCCN)CC(=O)N(CC(N)=O)Cc1cccs1 | 400 µg/mL (≈ 715 µM) |  |  |  |  |  |  |  |
| CCCCCCCCCCCCCCCCNCC(=O)N(CCCCN)CC(=O)N(CC(N)=O)Cc1ccco1 | 3.13 µg/mL (≈ 5.55 µM) | 40.4 µg/mL (≈ 71.7 µM) | 13 |  |  |  |  |  |
| CCCCCCCCCCCCCNCC(=O)N(CCCCN)CC(=O)N(CC(N)=O)Cc1cccs1 | 3.13 µg/mL (≈ 5.82 µM) | 79.3 µg/mL (≈ 147 µM) | 25 | 12 | 21 | 37.2 µg/mL | 65.9 µg/mL (≈ 123 µM) | 48.6% |
